Test results from ChEMBL document CHEMBL4190330, “Discovery of Potent and Selective A2A Antagonists with Efficacy in Animal Models of Parkinson's Disease and Depression” (ACS Med Chem Lett, 2017).
Converted amounts (≈) assume the structure as drawn. The source made the active and inactive calls. The rule behind the calls is not given here.

Assays:
Adenosine receptor A2a [1] = target: Adenosine receptor A2a (Homo sapiens, UniProt P29274); assay: Displacement of [3H]ZM241385 from human A2A receptor expressed in HEK293 cell membranes after 90 mins radioligand binding assay
Sequence of Adenosine receptor A2a (Homo sapiens, UniProt P29274) (P29274 whole entry): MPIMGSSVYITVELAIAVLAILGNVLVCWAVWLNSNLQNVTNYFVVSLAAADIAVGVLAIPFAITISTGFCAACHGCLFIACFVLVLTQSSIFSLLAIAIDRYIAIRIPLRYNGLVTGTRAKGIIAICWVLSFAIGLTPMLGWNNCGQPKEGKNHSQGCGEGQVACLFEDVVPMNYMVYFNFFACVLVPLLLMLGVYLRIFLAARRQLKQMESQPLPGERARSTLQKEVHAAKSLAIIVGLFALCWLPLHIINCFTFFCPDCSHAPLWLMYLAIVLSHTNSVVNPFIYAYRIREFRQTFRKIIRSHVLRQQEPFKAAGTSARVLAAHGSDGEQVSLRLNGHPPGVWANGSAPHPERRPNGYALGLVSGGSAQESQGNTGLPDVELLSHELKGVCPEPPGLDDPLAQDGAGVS
Outline: (§1)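 Membranes from HEK-293 cells overexpressing the relevant human adenosine receptor subtype; all points in triplicate; Ki derived from 8-concentration IC50 curves.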

Adenosine receptor A1 = target: T1, Adenosine receptor A1 (Homo sapiens, UniProt P30542); assay: Displacement of [3H]-DPCPX from human A1 receptor expressed in HEK293 cell membranes after 90 mins radioligand binding assay; outline: as §1
T1 sequence (P30542 whole entry): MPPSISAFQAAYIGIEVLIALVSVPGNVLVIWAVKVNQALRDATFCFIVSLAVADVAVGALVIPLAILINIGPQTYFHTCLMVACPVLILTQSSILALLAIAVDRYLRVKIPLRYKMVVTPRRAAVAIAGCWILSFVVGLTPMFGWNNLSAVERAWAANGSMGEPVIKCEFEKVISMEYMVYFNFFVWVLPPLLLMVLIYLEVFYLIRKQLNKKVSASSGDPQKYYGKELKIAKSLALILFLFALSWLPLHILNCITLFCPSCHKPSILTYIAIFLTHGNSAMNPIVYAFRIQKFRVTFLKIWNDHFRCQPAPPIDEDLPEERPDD

Adenosine receptor A2a [2] = target: Adenosine receptor A2a (Rattus norvegicus, UniProt P30543); assay: Antagonist activity at rat A2A receptor assessed as reduction in CGS-21680-induced cAMP level pretreated for 15 mins followed by CGS-21680 addition measured after 30 mins by HTRF assay; format: functional
Sequence of Adenosine receptor A2a (Rattus norvegicus, UniProt P30543) (P30543 whole entry): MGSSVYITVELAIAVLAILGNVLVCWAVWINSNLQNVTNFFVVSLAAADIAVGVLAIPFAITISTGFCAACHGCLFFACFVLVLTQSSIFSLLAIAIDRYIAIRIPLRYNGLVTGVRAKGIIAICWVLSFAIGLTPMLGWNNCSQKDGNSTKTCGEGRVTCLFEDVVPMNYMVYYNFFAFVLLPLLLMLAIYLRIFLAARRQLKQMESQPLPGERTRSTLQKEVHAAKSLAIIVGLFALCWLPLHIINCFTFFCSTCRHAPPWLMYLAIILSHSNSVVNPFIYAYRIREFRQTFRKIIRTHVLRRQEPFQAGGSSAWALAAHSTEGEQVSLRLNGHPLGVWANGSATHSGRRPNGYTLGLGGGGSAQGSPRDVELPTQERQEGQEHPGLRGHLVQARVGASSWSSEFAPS
Outline: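 HTRF-based cAMP functional assay; each compound tested at 12 concentrations, every point in triplicate; Ki given as mean of two independent experiments (n=2).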

Homo sapiens = species on record: Homo sapiens; assay: Selectivity ratio of Ki for displacement of [3H]-DPCPX from human A1 receptor expressed in HEK293 cell membranes to Ki for displacement of [3H]ZM241385 from human A2A receptor expressed in HEK293 cell membranes
Outline: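 Radioligand binding used membranes from HEK-293 cells overexpressing each human adenosine receptor isoform. Points were run in triplicate, and 8-concentration IC50 curves were plotted to give Ki. The selectivity value is the Ki at the off-target isoform divided by the Ki at hA2A.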

[3] = Solubility of the compound at pH 7.4; format: physicochemical; settings: buffer
Adenosine receptor A2b = target: T2, Adenosine receptor A2b (Homo sapiens, UniProt P29275); assay: Displacement of [3H]-MRS-1754 from human A2B receptor expressed in HEK293 cell membranes after 90 mins radioligand binding assay; outline: as §1
T2 sequence (P29275 whole entry): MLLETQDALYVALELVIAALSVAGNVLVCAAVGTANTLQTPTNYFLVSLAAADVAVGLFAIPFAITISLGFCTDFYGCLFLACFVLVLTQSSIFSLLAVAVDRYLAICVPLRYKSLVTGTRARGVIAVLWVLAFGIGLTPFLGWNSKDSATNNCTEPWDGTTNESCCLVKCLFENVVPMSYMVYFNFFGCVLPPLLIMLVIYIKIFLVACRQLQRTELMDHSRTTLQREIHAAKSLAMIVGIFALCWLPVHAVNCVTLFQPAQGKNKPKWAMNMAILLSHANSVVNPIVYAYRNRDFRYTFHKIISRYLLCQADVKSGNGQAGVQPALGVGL

[4] = target: T3, Adenosine receptor A1 (Homo sapiens) (UniProt P30542); assay: Antagonist activity at human adenosine A1 receptor expressed in HEK293 cell membranes assessed as inhibition of CPA/forskolin-induced cAMP level at 10 uM pretreated for 15 mins followed by agonist addition for 15 mins and subsequent forskolin stimulation measured after 30 mins by HTRF assay; format: functional, cell-based
T3 sequence (whole entry): T1 sequence (P30542 whole entry)
Outline: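 HTRF cAMP functional assay on the human receptor isoform, run in triplicate at 12 concentrations with a top concentration of 10 µM, in two independent experiments. Inhibition at 10 µM is recorded where no Ki could be derived.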

[5] = Metabolic stability in mouse liver microsomes assessed as metabolic rate; format: ADME, microsome
Outline: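 Liver microsomes (mouse, rat, dog, human) at 0.125 mg/mL protein; metabolic rate expressed as nmol/min/mg.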

[6] = Solubility of the compound at pH 4; format: physicochemical; settings: buffer
[7] = Permeability across apical to basolateral side in human Caco2 cells; format: ADME, cell-based; settings: caco-2
[8] = Permeability across basolateral to apical side in human Caco2 cells; format: ADME, cell-based; settings: caco-2
[9] = Protein binding in mouse plasma; format: ADME, cell-free; settings: read-out: PPB (converted)
[10] = Protein binding in dog plasma; format: ADME, cell-free, Canis lupus familiaris; settings: read-out: PPB (converted)
[11] = Protein binding in human plasma; format: ADME, cell-free; settings: read-out: PPB (converted)
Cytochrome P450 2C19 = Cytochrome P450 2C19 (Homo sapiens, UniProt P33261); assay: Inhibition of CYP2C19 (unknown origin); format: ADME
Sequence of Cytochrome P450 2C19 (P33261 whole entry): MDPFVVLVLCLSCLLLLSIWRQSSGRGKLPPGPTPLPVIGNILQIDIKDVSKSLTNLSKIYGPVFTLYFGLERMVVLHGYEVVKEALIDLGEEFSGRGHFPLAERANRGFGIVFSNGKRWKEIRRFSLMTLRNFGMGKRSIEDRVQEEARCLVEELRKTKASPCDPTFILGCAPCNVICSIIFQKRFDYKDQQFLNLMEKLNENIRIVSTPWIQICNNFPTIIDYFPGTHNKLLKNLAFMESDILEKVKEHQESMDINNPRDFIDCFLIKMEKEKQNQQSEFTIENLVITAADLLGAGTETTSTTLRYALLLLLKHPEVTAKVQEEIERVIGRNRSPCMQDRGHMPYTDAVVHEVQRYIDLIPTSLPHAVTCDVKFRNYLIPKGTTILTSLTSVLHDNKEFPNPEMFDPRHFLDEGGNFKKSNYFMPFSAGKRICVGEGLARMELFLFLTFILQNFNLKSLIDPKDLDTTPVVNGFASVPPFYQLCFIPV

hERG = hERG (Homo sapiens, UniProt Q12809); assay: Inhibition of human ERG at 3 uM relative to control
Sequence of hERG (Q12809 whole entry): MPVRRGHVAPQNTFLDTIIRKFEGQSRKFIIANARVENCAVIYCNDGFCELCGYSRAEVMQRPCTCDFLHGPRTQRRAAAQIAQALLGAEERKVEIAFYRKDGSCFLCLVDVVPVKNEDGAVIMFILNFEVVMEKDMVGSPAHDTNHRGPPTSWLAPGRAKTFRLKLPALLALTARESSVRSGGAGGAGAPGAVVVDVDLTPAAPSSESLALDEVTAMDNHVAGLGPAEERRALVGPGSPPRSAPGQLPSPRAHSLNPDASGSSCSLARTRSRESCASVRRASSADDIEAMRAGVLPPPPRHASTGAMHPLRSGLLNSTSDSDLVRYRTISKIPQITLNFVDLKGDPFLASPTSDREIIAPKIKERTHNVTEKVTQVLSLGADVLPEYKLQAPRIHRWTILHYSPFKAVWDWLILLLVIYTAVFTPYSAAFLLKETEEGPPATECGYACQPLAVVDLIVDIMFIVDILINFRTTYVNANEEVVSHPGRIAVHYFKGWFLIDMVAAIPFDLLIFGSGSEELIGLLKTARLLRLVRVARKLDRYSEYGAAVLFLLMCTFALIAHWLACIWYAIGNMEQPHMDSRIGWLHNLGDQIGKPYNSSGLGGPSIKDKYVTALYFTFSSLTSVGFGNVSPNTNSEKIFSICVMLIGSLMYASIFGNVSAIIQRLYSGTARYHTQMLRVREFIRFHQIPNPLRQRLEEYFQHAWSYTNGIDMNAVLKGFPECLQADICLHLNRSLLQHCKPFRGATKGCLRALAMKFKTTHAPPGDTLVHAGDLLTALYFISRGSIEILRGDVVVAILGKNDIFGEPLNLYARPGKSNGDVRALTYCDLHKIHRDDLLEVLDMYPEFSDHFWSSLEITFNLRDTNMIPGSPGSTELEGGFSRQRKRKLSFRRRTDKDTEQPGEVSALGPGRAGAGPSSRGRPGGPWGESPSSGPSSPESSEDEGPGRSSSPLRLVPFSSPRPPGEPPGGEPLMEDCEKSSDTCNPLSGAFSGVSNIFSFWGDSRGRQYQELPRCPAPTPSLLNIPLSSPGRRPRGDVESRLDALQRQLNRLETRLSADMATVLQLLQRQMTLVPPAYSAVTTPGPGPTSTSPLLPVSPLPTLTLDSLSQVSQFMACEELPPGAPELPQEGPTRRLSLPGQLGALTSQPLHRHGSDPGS

[12] = Volume of distribution at steady state in Wistar rat at 3 mg/kg, iv by LC-MS/MS analysis; format: ADME, organism-based; settings: in vivo, read-out: Vdss
Outline: (§2)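 Male Wistar rats, n = 4; iv dose 3 mg/kg in 10% NMP, 10% Cremophor EL, acetate buffer pH 4.2 q.s.; values are means.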

[13] = Terminal half-life in Wistar rat at 3 mg/kg, iv by LC-MS/MS analysis; format: ADME, organism-based; settings: in vivo, read-out: beta t1/2 (converted); outline: as §2
[14] = Cmax in Wistar rat at 10 mg/kg, po administered via gavage by LC-MS/MS analysis; format: ADME, organism-based; design: dose 10 mg/kg, route oral; settings: in vivo
Outline: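 Male Wistar rats, n = 4; oral dose 10 mg/kg as suspension in 1% Tween 80 with 0.5% w/v NaCMC; values are means.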

[15] = Ratio of AUC (0 to 4 hrs) in Wistar rat brain to plasma at 3 mg/kg, iv by LC-MS/MS analysis; format: ADME, organism-based; settings: read-out: Ratio AUC
Rattus norvegicus [16] = assay: Anti-parkinson's activity in po dosed 6-OHDA-lesioned Wistar rat assessed as increase in L-DOPA induced contralateral rotations measured up to 2 hrs; format: functional
Outline: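 6-OHDA-lesioned rats given oral test doses; L-DOPA 4 mg/kg ip; contralateral rotations recorded up to 2 h, dosing 60 min prior; mean ± SEM, n=6-7; compared with L-DOPA-alone group.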

Rattus norvegicus [17] = assay: Toxicity in 6-OHDA-lesioned Wistar rat model of parkinson's disease assessed as induction of dyskinesia at 0.3 to 3 mg/kg, po administered twice daily for 21 days; format: organism-based; settings: in vivo, 504 h
Outline: (§3)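 6-OHDA-lesioned rats given oral test compound (0.3-3 mg/kg) with L-DOPA, repeated daily; abnormal involuntary movements scored; mean ± SEM, n=6-7.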

Rattus norvegicus [18] = assay: Protection against L-DOPA-induced dyskinesias in 6-OHDA-lesioned Wistar rat model of parkinson's disease assessed as reduction in abnormal involuntary movements at 0.3 to 3 mg/kg, po administered twice daily for 21 days measured every 7 days; format: functional, organism-based; outline: as §3
Mus musculus [19] = assay: Antidepressant-like activity in po dosed mouse assessed as reduction in immobility time treated 1 hr prior to testing measured for 6 mins by tail suspension test
Mus musculus [20] = assay: Antidepressant-like activity in po dosed mouse assessed as reduction in immobility time treated 1 hr prior to testing measured last 4 mins of 6 mins test by forced swim test

Compound: COCCOc1ccc(N2CCN(CCn3c(=O)n(C)c4c3nc(N)n3nc(-c5nccs5)nc43)CC2)cc1F
- Ki (Adenosine receptor A2a [1]): 0.0015 µM
- Ki (Adenosine receptor A1): 1.7 µM
- Ki (Adenosine receptor A2a [2]): 0.00044 to 0.0044 µM
- Ratio Ki (Homo sapiens): > 1100
- solubility [3]: 17 µM (≈ 9.67 µg/mL)
- Ki (Adenosine receptor A2b): 5 µM
- inhibition [4]: inactive
- Drug metabolism [5]: 0.08 nmol/min/mg
- solubility [6]: 486 µM (≈ 276 µg/mL)
- permeability [7]: Permeable
- permeability [8]: Permeable
- fraction unbound [9]: 0.49
- fraction unbound [10]: 0.22
- fraction unbound [11]: 0.15
- IC50 (Cytochrome P450 2C19): > 10 µM
- inhibition at 3 µM (hERG): 28%
- Vd [12]: 3.6 L/kg
- half-life [13]: 1 h
- Cmax [14]: 600 nM
- Kp [15]: 0.38
- Activity (Rattus norvegicus [16]): Dose-dependent effect
- ED50 (Rattus norvegicus [16]): 1.2 mg/kg
- Activity (Rattus norvegicus [17]): Non-Toxic
- Activity (Rattus norvegicus [18]): Active
- ED50 (Mus musculus [19]): 0.7 mg/kg
- ED50 (Mus musculus [20]): 5.29 mg/kg
